Screens: PubChem, several laboratories
An excerpt weighted towards active compounds, which were near 2% of everything screened.
PG9 Ab binder = binders of HIV-1 gp120 antibody PG9, primary screen, biochemical, TR-FRET | inhibition, % at 6.7 µM | actives 0.43% (n = 360,000) | AID 624416, 2012 | TR-FRET gp120-PG9 antibody binding | HIV-1 gp120 / PG9 antibody interaction; in the data active = inhibition above about 8.5%
Rev-erbA mod = modulators of Rev-erb alpha DNA binding, primary screen, biochemical, FITC-DNA, fluorescence polarization, uHTS. Nuclear receptor subfamily 1 group D member 1 (Homo sapiens), P20393. Rev-erbα–FITC-DNA binding, 90 min. activity, % at 10 µM. actives 0.79% (n = 370,000). AID 1259318, 2017;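 active = activity above about 14%, limit read from the data; passing the limit was not always enough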;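 note: 0% = DMSO wells with 35 nM protein and 100% = DMSO wells with 750 nM protein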
NR2E3 ag-1 = inhibitors of NR2E3-RetCOR corepressor binding, primary screen, NR2E3 agonist project, biochemical, TR-FRET, GST-NR2E3, biotin-RetCOR. Photoreceptor-specific nuclear receptor (Homo sapiens), Q9Y5X4. 1536-well. inhibition of corepressor binding, % at 4.78 µM. actives 0.12% (n = 320,000). AID 2300, 2010;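 active = percent inhibition above the cutoff of mean plus 3 SD of all tested compounds, set per screening campaign, cut at about 20% in these data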;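 note: 0% = DMSO wells and 100% = biotin wells as full block of FRET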
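System: GST-NR2E3 and biotin-RetCOR proteins; probe or stimulus: 7 nM biotin-RetCOR; doses: compound at 4.8 µM, single dose; schedule: Compound–protein incubation for 5 h at 4 °C; detection: time-resolved FRET; read-out: percent inhibition; controls: biotin wells as high control, 0.6% DMSO wells as low control; format: 1536-well plates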
Neddylation inh = inhibitors of cullin neddylation, primary screen, biochemical, TR-FRET, uHTS, NAE and Ubc12. NEDD8-conjugating enzyme Ubc12 (Homo sapiens) + NEDD8-activating enzyme E1 regulatory …. calls only at 25 µM. actives 0.58% (n = 360,000). AID 651699, 2012; in the data active = inhibition above about 36%
Target sequence (P61081 whole entry, looked up): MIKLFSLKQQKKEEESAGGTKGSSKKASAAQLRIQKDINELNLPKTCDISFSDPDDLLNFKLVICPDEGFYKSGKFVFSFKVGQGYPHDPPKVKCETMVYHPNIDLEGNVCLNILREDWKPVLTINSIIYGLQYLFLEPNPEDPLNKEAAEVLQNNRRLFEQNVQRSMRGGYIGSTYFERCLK
Target sequence (Q13564 whole entry, looked up): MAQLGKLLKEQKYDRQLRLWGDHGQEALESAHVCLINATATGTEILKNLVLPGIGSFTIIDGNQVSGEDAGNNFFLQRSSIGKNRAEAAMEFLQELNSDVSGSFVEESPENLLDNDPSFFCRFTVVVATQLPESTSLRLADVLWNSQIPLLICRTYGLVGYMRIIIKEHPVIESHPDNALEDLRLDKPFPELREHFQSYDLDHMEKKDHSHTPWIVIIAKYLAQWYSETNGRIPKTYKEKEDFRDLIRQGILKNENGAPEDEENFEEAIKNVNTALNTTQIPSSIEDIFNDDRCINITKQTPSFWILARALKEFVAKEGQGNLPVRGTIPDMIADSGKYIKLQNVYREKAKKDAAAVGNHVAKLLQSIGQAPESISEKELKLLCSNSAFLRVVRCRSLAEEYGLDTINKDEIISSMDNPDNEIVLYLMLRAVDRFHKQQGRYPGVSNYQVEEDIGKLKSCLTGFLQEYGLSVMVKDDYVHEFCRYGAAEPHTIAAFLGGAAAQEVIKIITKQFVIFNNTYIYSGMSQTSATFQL
NR2E3 ag-2 = NR2E3 agonists in two-hybrid cells, primary screen, cell-based, luminescence, CHO-S, Gal4-NCOR/VP16-NR2E3. Photoreceptor-specific nuclear receptor (Homo sapiens), Q9Y5X4. luciferase. inhibition of corepressor binding, % at 3.98 µM. actives 0.35% (n = 360,000);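 active = inhibition above the mean of all tested compounds plus 3 SD, cut at about 70% in these data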;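 note: 0% = DMSO with NR2E3 transfected cells and 100% = cells lacking NR2E3 construct; higher means lower luciferase signal from less NR2E3 corepressor binding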
NR1D1 mod conf = modulators of Rev-erb alpha DNA binding, confirmation, biochemical, FITC-DNA, fluorescence polarization, single point; shares compounds with Rev-erbA mod; actives 61% (n = 3,000); 90 min; activation, % at 25 µM;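 active = activation at or above a set limit, or at least 3 SD above the negative control mean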;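 note: 0% = 35 nM protein with DMSO and 100% = 750 nM protein high control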
RORg DNA counter = modulation of RORgamma DNA binding, dose response, counter-screen for Rev-erb alpha modulator project, biochemical, fluorescence polarization, FITC-DNA. shares compounds with Rev-erbA mod. purified RORgamma protein-FITC-DNA binding. IC50, µM. actives 8% (n = 910);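 active = Compounds whose fitted half-maximal concentration for disrupting protein-DNA binding is below 10 micromolar; the record names Rev-erb in its text, so the target is in doubt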
* marks the source's active call; other numbers are inactive results; i = inactive; / = no result given.

SMILES | PG9 Ab binder | Rev-erbA mod | NR2E3 ag-1 | Neddylation inh | NR2E3 ag-2 | NR1D1 mod conf | others
COc1ccc(OC)c(C2C(C(=O)c3ccc(C)o3)=C(O)C(=O)N2c2cc(C)on2)c1 (stereo not given) | 2 | -4 | 4 | i | -8 | /
Cc1ccc(-c2nc3c(c(=O)c4ccccc4n3C)c(=O)n2-c2ccc(F)cc2)cc1 | -1 | 69* | 1 | i | -27 | 43* | RORg DNA counter=2.7*
CCn1c(=S)sc2c(=O)n(CC(=O)NCCCc3ccccc3)c(C)nc21 | -1 | -2 | -1 | i | -8 | /
COC(=O)c1ccc2nc(-c3ccccc3)c(Cc3ccccc3C(F)(F)F)n2c1 | 1 | 22* | / | / | -18 | 19*
Cc1ccc(OCC(=O)NNC(=O)CSc2ncnc3sc(C)c(C)c23)cc1 | -3 | 52* | 3 | i | -8 | 16
Cc1ccc(F)c(S(=O)(=O)NC(=O)C2(C)CCN2C(=O)c2sccc2C)c1 (stereo not given) | -1 | -5 | / | i | -16 | /
COc1cccc(-n2c([S-])c(C(=O)Nc3ccc(S(=O)(=O)N4CCOCC4)cc3)[n+]3cc(C(N)=O)ccc23)c1 | -2 | 62* | -2 | i | -6 | 63* | RORg DNA counter=i
CCOc1ccc(NC(=O)COc2ccc(C(=O)NCc3cccnc3)cc2OC)cc1 | -2 | -5 | -2 | i | 9 | /
CCC(C)OC(=O)c1cc(C)nc2c(Br)cc(Br)cc12 (stereo not given) | 4 | 46* | 2 | i | 1 | 46* | RORg DNA counter=>40
CC12CCC(=O)C=C1CCC1C2C(O)CC2(C)C1CCC2(O)C(=O)COC(=O)CCC1CCCC1 (stereo not given) | / | / | / | i | 7 | /
COc1ccc(/C=C2\Oc3cc(OC(=O)N4CCOCC4)ccc3C2=O)c(OC)c1 | -2 | 22* | 0 | i | -1 | 9
CC1Cc2ccccc2N1C(=O)COC(=O)c1ccc(O)cc1 (stereo not given) | 3 | 0 | 0 | i | 20 | /
CC(=O)c1ccc(N2CCN(c3ccc(C(F)(F)F)cn3)CC2)cc1 | 1 | 37* | 5 | i | -8 | 29*
O=C(NC1CCCCC1)c1nn2c(C(F)(F)F)cc(-c3ccco3)nc2c1Br | -1 | -3 | -2 | i | -11 | /
CC(C)CCSc1nc(N)c(C#N)cc1C#N | -1 | 104* | 6 | i | -43 | 96* | RORg DNA counter=>40
O=C(/C=C1\OCc2ccccc21)OCc1ccccc1 | 0 | -3 | / | i | / | /
CCOC(=O)Cn1c(-c2nonc2NC(=O)c2ccccc2F)nc2ccccc21 | 0 | 27* | -1 | i | 19 | 15
COc1cccc(C(=O)CSc2nnc(-c3cc(OC)cc(OC)c3)o2)c1 | -1 | 27* | 0 | i | -24 | 36* | RORg DNA counter=>40
CSC1=C(C#N)C(c2ccccc2Cl)C2=C(N1)c1ccccc1C2=O (stereo not given) | 0 | 62* | 2 | i | -5 | 20*
COCCNC(=O)C1(C)CCCN(Cc2ccc(OC)cc2)C1 (stereo not given) | / | / | / | i | -18 | /
CC(C)(C)c1cc(NC(=O)COC(=O)c2nccnc2N)n(-c2ccccc2)n1 | -2 | 0 | 1 | / | -1 | /
CCC(C)Sc1ccc([C@@H]2[C@H]3C(=O)N(CC)C(=O)[C@H]3[C@]3(C(=O)OC)CCCCN23)cc1 (stereo not given in full) | 0 | 16* | 1 | i | -23 | 8
Cc1cc(N2CCOCC2)n2nc(C)c(-c3ccc(Cl)cc3)c2n1 | 1 | 26* | 4 | i | -40 | -1
COC(=O)c1ccc2nc(-c3ccc(F)cc3)c(Cc3ccccc3C(F)(F)F)n2c1 | 0 | 21* | / | i | -3 | -5
COCCCn1c(SCC(=O)NC2CCS(=O)(=O)C2)nnc1-c1ccc(Cl)cc1 (stereo not given) | 0 | -4 | 5 | i | -1 | /
SMILES | PG9 Ab binder | Rev-erbA mod | NR2E3 ag-1 | Neddylation inh | NR2E3 ag-2 | NR1D1 mod conf | others
O=c1c2cc3c(cc2[nH]c(=S)n1C1CCN(Cc2ccccc2)CC1)OCO3 | 0 | 15* | 1 | i | -6 | 6
Cc1cccc(S(=O)(=O)N2CCC[C@H]2C(=O)N2CCC[C@@H]2C(=O)NCc2ccccc2)c1 | -2 | -2 | / | / | / | /
CCN1CCN(C(=O)c2cc(-c3cccnc3)nc3ccc(Br)cc23)CC1 | 7 | 7 | 6 | i | -9 | /
COC(=O)[C@]12C[C@H](CC(=O)N3CCN(C(=O)c4ccco4)CC3)C(=O)N(Cc3cccc4ccccc34)C1=C[C@H](C(C)C)O[C@@H]2C1CC1 | / | 7 | / | / | / | /
COC(=O)c1ccccc1NC(=O)COC(=O)c1ccccc1N=Nc1ccc(N(C)C)cc1 | -3 | 26* | -6 | i | -9 | 29*
CC(C)(C)n1ncc2c(=O)n(CC(=O)N3CCCC3)cnc21 | 0 | 1 | 0 | i | -5 | /
O=C(CSc1ncnc2c(-c3ccc(Cl)cc3)nsc12)c1ccccc1 | 1 | 34* | 5 | i | -10 | 19*
Cc1ccc(Cn2c(=S)[nH]c3ccccc3c2=O)cc1 | -3 | 12 | 2 | i | -28 | /
CCOc1nc(-c2ccc(OC)cc2)ccc1-c1noc(C)n1 | -4 | -2 | 4 | i | -21 | /
CCNC(=O)COC(=O)C1C(C(=O)OCC)=C(C)NC(C)=C1C(=O)OCC | -1 | 1 | -1 | i | -8 | /
CC(=O)c1cc(NC(=O)c2ccc(Cl)cc2)c(=O)oc1/C=C/N(C)C | -10 | 26* | -3 | i | -6 | 29*
COc1ccc(/C=C2\CCn3c2nc2cc(C(=O)O)ccc2c3=O)cc1OC | -4 | 2 | 0 | i | -35 | /
CCCn1c(CN(C)Cc2ccccc2)nc2c1c(=O)n(C)c(=O)n2C | 1 | -5 | 0 | i | 21 | /
Cc1ccc(-n2c(SCC(=O)c3ccc(-c4ccccc4)cc3)nnc2-c2ccc(C(C)(C)C)cc2)cc1 | / | 15 | / | / | / | /
O=c1c2ccccc2nc2sc(Nc3cccc(Cl)c3)nn12 | 7 | 127* | 1 | i | -28 | 88* | RORg DNA counter=>40
Cc1ccc2nc(/C(C#N)=C/c3ccc(-c4ccccc4C(=O)O)o3)[nH]c2c1 | -18 | 41* | -3 | i | -33 | 31* | RORg DNA counter=>40
O=C(COC(=O)c1ccccc1NCc1ccco1)Nc1ccc2c(c1)OCO2 | 0 | 5 | 2 | i | -3 | /
